In ChEMBL document CHEMBL5247575 (J Med Chem, 2018):

These compounds were tested on Bacteria (assay: Inhibition of bacteria KPC-2 assessed as half life using nitrocefin as substrate). Settings: not given.

Compound | T1/2 [min]
O=C(NNC(=O)[C@@H]1CC[C@@H]2CN1C(=O)N2OS(=O)(=O)O)[C@@H]1CCNC1 | 33

The compounds below were run on Escherichia coli (assay: Synergistic antibacterial activity against Escherichia coli DH10B assessed as cefepime MIC at 4 ug/ml by broth microdilution method). Settings: dose 4 µg/ml.
Format: functional

Compound | MIC [µg/mL]
O=C(NNC(=O)[C@@H]1CC[C@@H]2CN1C(=O)N2OS(=O)(=O)O)[C@@H]1CCNC1 | ≤ 0.12

These compounds were tested on Klebsiella pneumoniae (assay: Synergistic antibacterial activity against Klebsiella pneumoniae 972/1910 producing KPC-3 assessed as cefepime MIC at 4 ug/ml by broth microdilution method). Settings: dose 4 µg/ml.
Format: functional

Compound | MIC [µg/mL]
O=C(NNC(=O)[C@@H]1CC[C@@H]2CN1C(=O)N2OS(=O)(=O)O)[C@@H]1CCNC1 | ≤ 0.12

Each compound was assayed on Pseudomonas aeruginosa (assay: Synergistic antibacterial activity against Pseudomonas aeruginosa 776 assessed as cefepime MIC at 4 ug/ml by broth microdilution method). Settings: dose 4 µg/ml.
Format: functional

Compound | MIC [µg/mL]
O=C(NNC(=O)[C@@H]1CC[C@@H]2CN1C(=O)N2OS(=O)(=O)O)[C@@H]1CCNC1 | 16

These compounds were tested on Pseudomonas aeruginosa (assay: Synergistic antibacterial activity against Pseudomonas aeruginosa 839 assessed as cefepime MIC at 4 ug/ml by broth microdilution method). Settings: dose 4 µg/ml.
Format: functional

Compound | MIC [µg/mL]
O=C(NNC(=O)[C@@H]1CC[C@@H]2CN1C(=O)N2OS(=O)(=O)O)[C@@H]1CCNC1 | ≤ 0.12

These compounds were tested on Acinetobacter baumannii (assay: Synergistic antibacterial activity against Acinetobacter baumannii PR323 producing OXA-24/40 assessed as cefepime MIC at 4 ug/ml by broth microdilution method). Settings: dose 4 µg/ml.
Format: functional

Compound | MIC [µg/mL]
O=C(NNC(=O)[C@@H]1CC[C@@H]2CN1C(=O)N2OS(=O)(=O)O)[C@@H]1CCNC1 | 4

What follows are compounds tested on Acinetobacter baumannii (assay: Synergistic antibacterial activity against Acinetobacter baumannii PR408 producing OXA-24/40 assessed as cefepime MIC at 4 ug/ml by broth microdilution method). Settings: dose 4 µg/ml.
Format: functional

Compound | MIC [µg/mL]
O=C(NNC(=O)[C@@H]1CC[C@@H]2CN1C(=O)N2OS(=O)(=O)O)[C@@H]1CCNC1 | 16

The compounds below were run on Acinetobacter baumannii (assay: Synergistic antibacterial activity against Acinetobacter baumannii PR448 producing OXA-23 assessed as cefepime MIC at 4 ug/ml by broth microdilution method). Settings: dose 4 µg/ml.
Format: functional

Compound | MIC [µg/mL]
O=C(NNC(=O)[C@@H]1CC[C@@H]2CN1C(=O)N2OS(=O)(=O)O)[C@@H]1CCNC1 | 4

These compounds were tested on Escherichia coli (assay: Synergistic antibacterial activity against Escherichia coli DH10B transfected with pBR322-catI-KPC-2 assessed as cefepime MIC at 8 ug/ml by broth microdilution method). Settings: dose 8 µg/ml.
Format: functional
Outline: (§1)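 Broth microdilution per CLSI guidelines, using custom frozen panels. […] Each partner drug was also tested alone. MICs were run in triplicate and the modal value is reported.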

Compound | MIC [µg/mL]
O=C(NNC(=O)[C@@H]1CC[C@@H]2CN1C(=O)N2OS(=O)(=O)O)[C@@H]1CCNC1 | ≤ 0.12

The compounds below were run on Klebsiella pneumoniae (assay: Synergistic antibacterial activity against Klebsiella pneumoniae 660/1568 producing KPC-3 assessed as cefepime MIC at 8 ug/ml by broth microdilution method). Settings: dose 8 µg/ml.
Format: functional
Outline: as §1

Compound | MIC [µg/mL]
O=C(NNC(=O)[C@@H]1CC[C@@H]2CN1C(=O)N2OS(=O)(=O)O)[C@@H]1CCNC1 | ≤ 0.12

The compounds below were run on Klebsiella pneumoniae (assay: Synergistic antibacterial activity against Klebsiella pneumoniae 729/1679 producing KPC-3 assessed as cefepime MIC at 8 ug/ml by broth microdilution method). Settings: dose 8 µg/ml.
Format: functional
Outline: as §1

Compound | MIC [µg/mL]
O=C(NNC(=O)[C@@H]1CC[C@@H]2CN1C(=O)N2OS(=O)(=O)O)[C@@H]1CCNC1 | ≤ 0.12

Each compound was assayed on Klebsiella pneumoniae (assay: Synergistic antibacterial activity against Klebsiella pneumoniae 1108/1989 producing KPC-3 assessed as cefepime MIC at 8 ug/ml by broth microdilution method). Settings: dose 8 µg/ml.
Format: functional
Outline: as §1

Compound | MIC [µg/mL]
O=C(NNC(=O)[C@@H]1CC[C@@H]2CN1C(=O)N2OS(=O)(=O)O)[C@@H]1CCNC1 | ≤ 0.12

Each compound was assayed on Klebsiella pneumoniae (assay: Synergistic antibacterial activity against Klebsiella pneumoniae CAV 1636 producing OXA-181 assessed as cefepime MIC at 8 ug/ml by broth microdilution method). Settings: dose 8 µg/ml.
Format: functional

Compound | MIC [µg/mL]
O=C(NNC(=O)[C@@H]1CC[C@@H]2CN1C(=O)N2OS(=O)(=O)O)[C@@H]1CCNC1 | ≤ 0.12

Each compound was assayed on Pseudomonas aeruginosa (assay: Synergistic antibacterial activity against Pseudomonas aeruginosa CL232 assessed as cefepime MIC at 8 ug/ml by broth microdilution method). Settings: dose 8 µg/ml.
Format: functional

Compound | MIC [µg/mL]
O=C(NNC(=O)[C@@H]1CC[C@@H]2CN1C(=O)N2OS(=O)(=O)O)[C@@H]1CCNC1 | 4

The compounds below were run on Acinetobacter baumannii (assay: Synergistic antibacterial activity against Acinetobacter baumannii PR381 producing OXA-24/40 assessed as cefepime MIC at 8 ug/ml by broth microdilution method). Settings: dose 8 µg/ml.
Format: functional

Compound | MIC [µg/mL]
O=C(NNC(=O)[C@@H]1CC[C@@H]2CN1C(=O)N2OS(=O)(=O)O)[C@@H]1CCNC1 | 16

What follows are compounds tested on Acinetobacter baumannii (assay: Synergistic antibacterial activity against Acinetobacter baumannii PR476 producing OXA-24/40 assessed as cefepime MIC at 8 ug/ml by broth microdilution method). Settings: dose 8 µg/ml.
Format: functional

Compound | MIC [µg/mL]
O=C(NNC(=O)[C@@H]1CC[C@@H]2CN1C(=O)N2OS(=O)(=O)O)[C@@H]1CCNC1 | 2

These compounds were tested on Klebsiella pneumoniae (assay: Synergistic antibacterial activity against Klebsiella pneumoniae 1084/1957 producing KPC-3 assessed as meropenem MIC at 4 ug/ml by broth microdilution method). Settings: dose 4 µg/ml.
Format: functional
Outline: as §1

Compound | MIC [µg/mL]
O=C(NNC(=O)[C@@H]1CC[C@@H]2CN1C(=O)N2OS(=O)(=O)O)[C@@H]1CCNC1 | ≤ 0.12

What follows are compounds tested on Klebsiella pneumoniae (assay: Synergistic antibacterial activity against Klebsiella pneumoniae 1398/2291 producing KPC-3 assessed as meropenem MIC at 4 ug/ml by broth microdilution method). Settings: dose 4 µg/ml.
Format: functional
Outline: as §1

Compound | MIC [µg/mL]
O=C(NNC(=O)[C@@H]1CC[C@@H]2CN1C(=O)N2OS(=O)(=O)O)[C@@H]1CCNC1 | ≤ 0.12

These compounds were tested on Klebsiella pneumoniae (assay: Synergistic antibacterial activity against Klebsiella pneumoniae 761/1723 producing KPC-3 assessed as meropenem MIC at 4 ug/ml by broth microdilution method). Settings: dose 4 µg/ml.
Format: functional

Compound | MIC [µg/mL]
O=C(NNC(=O)[C@@H]1CC[C@@H]2CN1C(=O)N2OS(=O)(=O)O)[C@@H]1CCNC1 | ≤ 0.12

What follows are compounds tested on Klebsiella pneumoniae (assay: Synergistic antibacterial activity against Klebsiella pneumoniae 1354/2241 producing KPC-3 assessed as meropenem MIC at 4 ug/ml by broth microdilution method). Settings: dose 4 µg/ml.
Format: functional
Outline: as §1

Compound | MIC [µg/mL]
O=C(NNC(=O)[C@@H]1CC[C@@H]2CN1C(=O)N2OS(=O)(=O)O)[C@@H]1CCNC1 | ≤ 0.12

Each compound was assayed on Klebsiella pneumoniae (assay: Synergistic antibacterial activity against Klebsiella pneumoniae CAV 1636 producing OXA-181 assessed as meropenem MIC at 4 ug/ml by broth microdilution method). Settings: dose 4 µg/ml.
Format: functional

Compound | MIC [µg/mL]
O=C(NNC(=O)[C@@H]1CC[C@@H]2CN1C(=O)N2OS(=O)(=O)O)[C@@H]1CCNC1 | ≤ 0.12

Each compound was assayed on Klebsiella pneumoniae (assay: Synergistic antibacterial activity against Klebsiella pneumoniae NY BS producing OXA-232 assessed as meropenem MIC at 4 ug/ml by broth microdilution method). Settings: dose 4 µg/ml.
Format: functional

Compound | MIC [µg/mL]
O=C(NNC(=O)[C@@H]1CC[C@@H]2CN1C(=O)N2OS(=O)(=O)O)[C@@H]1CCNC1 | ≤ 0.12

These compounds were tested on Pseudomonas aeruginosa (assay: Synergistic antibacterial activity against Pseudomonas aeruginosa CL232 assessed as meropenem MIC at 4 ug/ml by broth microdilution method). Settings: dose 4 µg/ml.
Format: functional

Compound | MIC [µg/mL]
O=C(NNC(=O)[C@@H]1CC[C@@H]2CN1C(=O)N2OS(=O)(=O)O)[C@@H]1CCNC1 | > 16

Each compound was assayed on Pseudomonas aeruginosa (assay: Synergistic antibacterial activity against Pseudomonas aeruginosa 776 assessed as meropenem MIC at 4 ug/ml by broth microdilution method). Settings: dose 4 µg/ml.
Format: functional

Compound | MIC [µg/mL]
O=C(NNC(=O)[C@@H]1CC[C@@H]2CN1C(=O)N2OS(=O)(=O)O)[C@@H]1CCNC1 | 16

Each compound was assayed on Acinetobacter baumannii (assay: Synergistic antibacterial activity against Acinetobacter baumannii PR359 producing OXA-23 assessed as meropenem MIC at 4 ug/ml by broth microdilution method). Settings: dose 4 µg/ml.
Format: functional

Compound | MIC [µg/mL]
O=C(NNC(=O)[C@@H]1CC[C@@H]2CN1C(=O)N2OS(=O)(=O)O)[C@@H]1CCNC1 | > 16

Each compound was assayed on Acinetobacter baumannii (assay: Synergistic antibacterial activity against Acinetobacter baumannii PR420 producing OXA-23/24/40 assessed as meropenem MIC at 4 ug/ml by broth microdilution method). Settings: dose 4 µg/ml.
Format: functional

Compound | MIC [µg/mL]
O=C(NNC(=O)[C@@H]1CC[C@@H]2CN1C(=O)N2OS(=O)(=O)O)[C@@H]1CCNC1 | > 16

Each compound was assayed on Acinetobacter baumannii (assay: Synergistic antibacterial activity against Acinetobacter baumannii PR474 producing OXA-23/24/40 assessed as meropenem MIC at 4 ug/ml by broth microdilution method). Settings: dose 4 µg/ml.
Format: functional

Compound | MIC [µg/mL]
O=C(NNC(=O)[C@@H]1CC[C@@H]2CN1C(=O)N2OS(=O)(=O)O)[C@@H]1CCNC1 | > 16

What follows are compounds tested on Acinetobacter baumannii (assay: Synergistic antibacterial activity against ADC deleted Acinetobacter baumannii transfected with pWH1266 producing OXA-24/40 assessed as meropenem MIC at 4 ug/ml by broth microdilution method). Settings: dose 4 µg/ml.
Format: functional

Compound | MIC [µg/mL]
O=C(NNC(=O)[C@@H]1CC[C@@H]2CN1C(=O)N2OS(=O)(=O)O)[C@@H]1CCNC1 | > 16

These compounds were tested on Escherichia coli (assay: Synergistic antibacterial activity against Escherichia coli DH10B transfected with pBC SK (-) KPC-3 assessed as meropenem MIC at 8 ug/ml by broth microdilution method). Settings: dose 8 µg/ml.
Format: functional

Compound | MIC [µg/mL]
O=C(NNC(=O)[C@@H]1CC[C@@H]2CN1C(=O)N2OS(=O)(=O)O)[C@@H]1CCNC1 | ≤ 0.12

These compounds were tested on Escherichia coli (assay: Synergistic antibacterial activity against Escherichia coli DH10B transfected with pBC SK (-) PDC-3 assessed as meropenem MIC at 8 ug/ml by broth microdilution method). Settings: dose 8 µg/ml.
Format: functional
Outline: as §1

Compound | MIC [µg/mL]
O=C(NNC(=O)[C@@H]1CC[C@@H]2CN1C(=O)N2OS(=O)(=O)O)[C@@H]1CCNC1 | ≤ 0.12

The compounds below were run on Escherichia coli (assay: Synergistic antibacterial activity against Escherichia coli DH10B transfected with pBC SK (-) OXA-48 assessed as meropenem MIC at 8 ug/ml by broth microdilution method). Settings: dose 8 µg/ml.
Format: functional
Outline: as §1

Compound | MIC [µg/mL]
O=C(NNC(=O)[C@@H]1CC[C@@H]2CN1C(=O)N2OS(=O)(=O)O)[C@@H]1CCNC1 | ≤ 0.12

These compounds were tested on Klebsiella pneumoniae (assay: Synergistic antibacterial activity against Klebsiella pneumoniae 1398/2291 producing KPC-3 assessed as meropenem MIC at 8 ug/ml by broth microdilution method). Settings: dose 8 µg/ml.
Format: functional
Outline: as §1

Compound | MIC [µg/mL]
O=C(NNC(=O)[C@@H]1CC[C@@H]2CN1C(=O)N2OS(=O)(=O)O)[C@@H]1CCNC1 | ≤ 0.12

The compounds below were run on Klebsiella pneumoniae (assay: Synergistic antibacterial activity against Klebsiella pneumoniae 972/1910 producing KPC-3 assessed as meropenem MIC at 8 ug/ml by broth microdilution method). Settings: dose 8 µg/ml.
Format: functional

Compound | MIC [µg/mL]
O=C(NNC(=O)[C@@H]1CC[C@@H]2CN1C(=O)N2OS(=O)(=O)O)[C@@H]1CCNC1 | ≤ 0.12

The compounds below were run on Pseudomonas aeruginosa (assay: Synergistic antibacterial activity against Pseudomonas aeruginosa 776 assessed as meropenem MIC at 8 ug/ml by broth microdilution method). Settings: dose 8 µg/ml.
Format: functional

Compound | MIC [µg/mL]
O=C(NNC(=O)[C@@H]1CC[C@@H]2CN1C(=O)N2OS(=O)(=O)O)[C@@H]1CCNC1 | 16

What follows are compounds tested on Acinetobacter baumannii (assay: Synergistic antibacterial activity against Acinetobacter baumannii PR319 producing OXA-23/24/40 assessed as meropenem MIC at 8 ug/ml by broth microdilution method). Settings: dose 8 µg/ml.
Format: functional

Compound | MIC [µg/mL]
O=C(NNC(=O)[C@@H]1CC[C@@H]2CN1C(=O)N2OS(=O)(=O)O)[C@@H]1CCNC1 | > 16

What follows are compounds tested on Acinetobacter baumannii (assay: Synergistic antibacterial activity against Acinetobacter baumannii PR420 producing OXA-23/24/40 assessed as meropenem MIC at 8 ug/ml by broth microdilution method). Settings: dose 8 µg/ml.
Format: functional

Compound | MIC [µg/mL]
O=C(NNC(=O)[C@@H]1CC[C@@H]2CN1C(=O)N2OS(=O)(=O)O)[C@@H]1CCNC1 | > 16
